Measurements published in ChEMBL document CHEMBL4513216, “Probing the Open Global Health Chemical Diversity Library for Multistage-Active Starting Points for Next-Generation Antimalarials” (ACS Infect Dis, 2020).

Assay: Toxicity liver stage against HepG2, at 10uM
Assay type: cell-based
Set-up: test concentration 10 uM, cell line HepG2-A16-CD81EGFP
Details: human, HepG2-A16-CD81EGFP cells; read-out: INHIBITION
How it was run: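 Uninfected HepG2-A16-CD81EGFP cells, 3 × 10^3 per well, 1536-well, plated on prespotted compound at 10 μM final, parasite-free screening media added to match infected plates; puromycin 10 μM positive, DMSO 0.5% negative; run in parallel with 48 h PbLuc assay at 37 °C, 5% CO2; viability by CellTiter-Glo luminescence, normalized to controls.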

SMILES | cytotoxicity at 10 µM [%]
CC(=O)NC1CCCN(C(=O)NCc2cccnc2N(C)C)C1 (stereo not given) | -1.97
Cc1ccc(N(C)C2CCN(C(=O)c3ccsc3)CC2)nn1 | -12.1
Cc1nc(C)c(C(=O)N2CCCC(C(=O)c3nccn3C)C2)s1 (stereo not given) | 2.3
CCNS(=O)(=O)C1CCN(C(=O)c2ccc(F)cc2)C1 (stereo not given) | 7.98
CN(CC(=O)NC(Cc1ccsc1)c1cccnc1)Cc1cccnc1 (stereo not given) | -4.04
Cc1noc(C2CN(Cc3ccc4c(c3)CCO4)C2)n1 | -0.478
CCCc1nnsc1C(=O)N1CCN(CC(C)O)CC1 (stereo not given) | -5.3
O=C1NCCCCC1Sc1n[nH]c(=O)n1C1CC1 (stereo not given) | 5.24
CC(C)c1n[nH]c(C2CN(C(=O)c3ncoc3C(C)C)CCO2)n1 (stereo not given) | -7.22
O=C(NC1CCN(c2cccc(C(F)(F)F)n2)CC1)C1CC1 | -0.432
Cn1c(NCCN2CCCCCC2)c(C#N)c(=O)n(C)c1=O | 0.0687
CCN1CCCC(c2cc(Nc3cnccn3)nc(C)n2)C1 (stereo not given) | -12.9
Cc1nn(C)c(C)c1C1CCCN1C(=O)c1ccc(C(N)=O)cn1 (stereo not given) | -4.34
NC(=O)[C@@H]1CN2CCN(C(=O)C3CC3)C[C@@H]2[C@H]1c1ccccc1 | 3.88
O=C(C1CC=CC1)N1C[C@@H]2CN(Cc3ccsc3)CCO[C@@H]2C1 | -87.4
O=C(Cc1ccc(F)cc1)N1CCN(CC(O)C2CC2)CC1 (stereo not given) | -15.2
CN1CCN(c2ccc(C(=O)N3CCCC(c4ncc[nH]4)C3)cc2)CC1 (stereo not given) | 4.15
Cc1nnn2c1COC(CNCc1nccs1)C2 (stereo not given) | 1.71
O=C(Nc1ccc(CC(=O)N2CCCC2)cc1)NC1CC1 | -2.16
N#CCCCn1nnc(C2(NC(=O)c3ccccc3)CCCC2)n1 | 13.6
Oc1cc(CNCCN2CCCCC2)nc2c(F)cccc12 | -1.16
Cc1cnc(CNS(=O)(=O)CCC2CCCO2)o1 (stereo not given) | 9.84

SMILES | cytotoxicity at 10 µM [%]
c1ccc2[nH]c(C3CCN(Cc4nc(C5CC5)no4)CC3)cc2c1 | 9.02
O=C(CCn1cc(Cl)cn1)N1CCN(CCOc2ccccc2)CC1 | 4.92
C[C@H](O)c1cnn(-c2ccccc2)c1 | 0.503
CC(=O)N1CCC(c2cncc(N3CCOCC3)n2)CC1 | 3.66
CCN1C(=O)CC[C@@H]2N(C(=O)CCn3nccc3C)CCCC[C@@]21C | -3.41
CN(C)C[C@H]1C[C@@H]2CN(Cc3ccco3)C[C@@H]2O1 | -1.66
Cn1c(CCCNc2nccnc2C#N)nc2ccccc21 | -8.98
O=C(Nc1nncs1)NC1CCN(Cc2ccccc2)C1 (stereo not given) | -0.397
CC(C)COC(=O)N1CC(=O)N(Cc2ccco2)CC(O)C1 (stereo not given) | -1.7
Cc1cc(C(=O)N[C@H]2Cc3ccccc3[C@@H]2N)c(=O)[nH]c1C | 11.2
CC(C)C(=O)N1CCOC2(COCCN(c3ncccn3)C2)C1 (stereo not given) | -114
Cc1cnn(CC2CCCCN2C(=O)c2cnc3n[nH]c(C)c3c2)c1 (stereo not given) | -26.2
Cc1nc(C)n(CC2CCCN(CCc3ccncc3)C2)n1 (stereo not given) | -23
CCn1cc(CN2CCCN(C(=O)CCN3CCCC3=O)CC2)cn1 | 0.428
C[C@@H]1CN(Cc2cc(C(F)(F)F)ccc2F)CC[C@@]1(O)C1CC1 | 6
Cn1ccc2c(-c3cc(N)nc(N4CCOCC4)n3)ccnc21 | -3.67
CCc1cc(C(=O)N2CC[C@@H](c3ccc4c(c3)OCO4)[C@H](O)C2)ccn1 | 1.48
CS(=O)(=O)c1cn[nH]c1C1CCCCN1C(=O)c1ccsc1 (stereo not given) | -18.6
Cc1cc(C)n(C2CCCN(C(=O)CN(C)c3cnccn3)C2)n1 (stereo not given) | 3.36
CC(C)(C)[S+]([O-])CCNC(=O)c1cccc2ncccc12 (stereo not given) | -45.1
CCc1nc(N)nc(NCCC(=O)N2CCCC2)c1C | -42.5
Cn1ccnc1C(=O)N1CCC2(CCCN2CC2CC2)CC1 | 8.31

SMILES | cytotoxicity at 10 µM [%]
O=C(CCCN1CCCCC1)N1CCN(C(=O)c2ccc[nH]2)CC1 | 57.8
Cc1ccoc1C(=O)N1CC[C@@H]2O[C@@H](C)C[C@H]2C1 | 2.26
CCCn1nnnc1COC(=O)C1Cc2cc(Cl)ccc2O1 (stereo not given) | -5.68
CC(C)NC(=O)C1(Cc2ccccc2-c2cncnc2)CCCNC1 (stereo not given) | 3.67
CC(=O)N1CCC(n2nccc2-c2cnc(NCCO)nc2)CC1 | -1
Cc1cnc(N(C)CCCc2cnn(C)c2)nc1N(C)C | 2.03
CN(C)C(=O)[C@@H]1CCO[C@@H]2CCN(Cc3ccccc3)C[C@@H]21 | -12.1
Cc1nc(CN2CCN(C(=O)C(C(C)C)n3cncn3)CC2)cs1 (stereo not given) | -1.29
CC(C)(O)CCc1ccc(C(=O)N2CCN(CC(F)(F)F)CC2)cc1 | 6.16
Cc1noc(CN(Cc2ccco2)Cc2cccc3c2OCO3)n1 | -2.51
COc1ccc(C[C@H]2CNCC[C@@H]2OC)cc1 | 3.11
Cc1cc(-n2cnnn2)n2ncnc2n1 | -5.66
CNc1cncc(C2CCCN2Cc2ccccc2OCC(=O)O)n1 (stereo not given) | -0.105
CCOC(=O)CNC(=O)NCc1cccn1Cc1cccc(C)c1 | 9.24
CCC(C)NC(=O)Nc1cccc(OCCCC#N)c1 (stereo not given) | -2.01
CNC(=O)[C@@]12CCCN(c3ncccn3)[C@@H]1CN(C(=O)NC(C)C)C2 | 0.614
CCN(CC(=O)NC(C)C)S(=O)(=O)N1CCCCCC1 | 2.37
CC(C)c1nnc2ccc(N3CCC(C(N)=O)CC3)nn12 | 8.63
COc1cc(CNCC(O)c2ccccc2)cc2c1OCO2 (stereo not given) | -13
O=C(c1ccc[nH]1)N1C[C@@H]2CC[C@H]1CN(c1ncccn1)C2 | -7.12
CS(=O)(=O)N1CC[C@@H]2O[C@@H](COCC(=O)N3CCCC3)CC[C@@H]21 | -0.879
CC(Oc1cc(Cl)cc(Cl)c1)C(=O)NCCS(N)(=O)=O (stereo not given) | -11.7

SMILES | cytotoxicity at 10 µM [%]
Cc1cc(C)c(CNC(=O)NC2COc3ccccc3C2)c(=O)[nH]1 (stereo not given) | -13.8
Cc1ocnc1C(=O)N1CCC2(CC1)c1nc[nH]c1CCN2CC(C)C | -11.4
c1ccc(NCc2cn3c(n2)CN(Cc2ccoc2)CC3)nc1 | 10.4
CS(=O)(=O)N[C@H]1CN(C(=O)CCc2ccco2)C[C@@H]1C1CC1 | 2.7
CCOCCC1(CNC(=O)c2ccc(C)nc2)CCCC1 | 7.25
O=S(=O)(C1CC1)N1CCC2(CC1)CC(Oc1cccnc1)CO2 (stereo not given) | -2.27
O=C1C(NCc2nnc3n2CCCC3)CCN1CC(F)(F)F (stereo not given) | -13.8
NC1CCCCN(Cc2cc(-c3ccccc3OC(F)(F)F)no2)C1 (stereo not given) | -4.52
COc1ccc(CC(=O)N2CCC[C@@H](N)[C@@H]2c2ccccc2F)cc1 | 2.49
Cc1nn(C)cc1CN1CCCCCC1c1ccc(Cl)cc1 (stereo not given) | 4.93
COCCN1C(=O)CCC12CCCN(Cc1nccs1)CC2 (stereo not given) | -85.1
Cc1cccc(N(C)Cc2cc(=O)n3oc(C)cc3n2)c1 | 0.14
CC(c1nc(C2CC2)no1)N1CCN(Cc2ccsc2)CC1 (stereo not given) | 0.993
CCn1nnc(NCc2cc(Br)cc(Br)c2OC)n1 | 13.3
COCC(=O)N1CCCC1(C(=O)N(C)C)c1cnccn1 (stereo not given) | 3.96
CCN1CCN(C(=O)Cn2nc(C(F)(F)F)c(Br)c2C2CC2)CC1 | -8.78
CCOc1cc(C(=O)N2CCN(CC)CC2)cc2occc12 | 4.37
O=c1cc(-c2cccnc2)nc(-c2ccc(CN3CC[C@H](O)C3)cc2)[nH]1 | 3.98
Cc1ccc(S(=O)(=O)N2CCN(Cc3ccncc3)CC2)c(Cl)c1 | -0.147
COc1ccc(CNC(=O)CN2CCc3ccccc32)cc1 | 10.5
CCOC(=O)[C@H]1[C@@H](O)C(=O)N(C)C12CCN(C(=O)CC(C)C)CC2 | -5.12
O=C(c1cccnc1N1CCN(Cc2ccoc2)CC1)N1CCCCC1 | -3.68

SMILES | cytotoxicity at 10 µM [%]
COc1nc2ccn(CCc3cc(O)nc(C)n3)c(=O)c2cc1C#N | 10.9
CC(=O)Nc1c(C)cnn1Cc1cc(F)ccc1F | 25.3
O=C1C[C@H]2[C@@H](CCN2C(=O)Cc2ccccc2)N1Cc1cccnc1 | -3.86
COc1ccc(OC2CCN(C(=O)c3cnc(C)s3)CC2)cc1 | -18
CC(Nc1ccc(CN2CCCC2=O)cc1)c1ccc(C#N)cc1 (stereo not given) | 6.29
CCn1c(CN2CCCC2)nnc1C1CCN(Cc2cccnc2)CC1 | 3.33
CC(=O)N1C[C@@H](F)[C@@H](OCc2nc3ccccc3o2)C1 | -1.34
Cc1noc(C2CN(S(=O)(=O)C3CC3)Cc3ccnn3C2)n1 (stereo not given) | 7.19
Cc1cccc2[nH]c(C3CCN(C(=O)c4c[nH]c(=O)[nH]c4=O)CC3)nc12 | 8.59
CN(C)C(=O)c1cccc(NC(=O)N(CCO)Cc2ccsc2)c1 | -13.4
CCc1cccc(OCC(=O)NC(C)c2nnc3n2CCC3)c1 (stereo not given) | -3.78
COc1ccc(NC(=O)NCc2ccnc(N(C)C)c2)cn1 | -8.6
CCCc1cc(C(=O)Nc2nc(SC)ns2)[nH]n1 | -19.3
CC(=O)N1N=C(c2ccco2)OC1C(=O)NCCc1ccc(F)cc1 (stereo not given) | -1.92
Cc1cccc2nc(CNC(=O)N3CCC(OCC4CC4)CC3)cn12 | -2.02
CN(C)C(Cn1ccnc1-c1ccccc1C(=O)O)c1ccccc1Cl (stereo not given) | -0.966
CC(C)C(=O)N1CCC2(CC1)NC(=O)[C@H]1CN(C(=O)N(C)C)C[C@H]12 | 3.03
Cc1nc2c(c(NCCN3CCOCC3)n1)CCN(C)C2 | 4.09
CCC(C(=O)N(Cc1ccccn1)C1CCCCC1)n1cccn1 (stereo not given) | -45.3
CC(C)Oc1ccc2c(NC(=O)[C@H](C)O)nn(CC(F)(F)F)c2c1 | -4.87
Cc1cc(NC(=O)CN2CCCC2c2noc(C(C)C)n2)n(C)n1 (stereo not given) | 4.64
FC(F)(F)Sc1ccccc1NCc1nc(C2CC2)no1 | 0.858
